Screening data from PubChem.
hERG protect – hERG rescue from dofetilide block, primary screen, cell-based, CHO-hERG, FluxOR thallium flux, dofetilide IC70 | Voltage-gated inwardly rectifying potassium channel KCNH2 (Homo sapiens), Q12809 | dofetilide IC70 present | activation (rescue from dofetilide block), less the hit threshold, % at 10 µM | 0.51% of 310,000 active;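 active means activation above the mean of controls blocked by dofetilide plus 5 SD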;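 further: thallium influx through hERG after potassium depolarization seen as dye fluorescence rise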
KCNQ1 act – potentiators or activators of KCNQ1 channel, primary screen, cell-based, thallium flux, high-throughput | Potassium voltage-gated channel subfamily KQT member 1 (Homo sapiens), P51787 | CHO-K1 KCNQ1, thallium flux FluxOR fluorescence; hits give high values | B-score at 10 µM | 0.35% of 310,000 active | AID 2648, 2010;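 active means fluorescence ratio B-score, a plate-corrected score, at least three library SD, with initial intensity B-score within 5 SD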
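Assay system: CHO-K1 cells stably expressing KCNQ1; Medium: assay buffer with matched DMSO; Also added: K+/Tl+ depolarizing stimulus; Dosing: single dose; Timing: dye 90 min, compound 20 min, room temperature; Measured by: kinetic FluxOR thallium fluorescence, 10-s 1-Hz baseline, 110-s post-stimulus read; Read-out: peak-minus-minimum fluorescence over initial fluorescence, negative-control normalized, B-scored.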
KCNQ1 block – inhibitors of human KCNQ1 channel, primary screen, cell-based, thallium flux, high-throughput. CHO-K1 KCNQ1, FluxOR thallium flux fluorescence; hits give high values. AID 2642, 2010. 1.3% of 310,000 active. B-score at 10 µM. Potassium voltage-gated channel subfamily KQT member 1 (Homo sapiens), P51787;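 active means compounds whose thallium flux B-score, printed positive for inhibition, exceeds three library SD while starting fluorescence stays within three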;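 further: channel opened by potassium depolarization with thallium stimulus after 20 min compound exposure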
KCNK3 block – human KCNK3 channel inhibitors, primary screen, CHO cells, FluxOR thallium flux, B-score | Potassium channel subfamily K member 3 (Homo sapiens), O14649 | FluxOR fluorescence; hits give low values | B-score at 10 µM | 0.84% of 340,000 active | AID 602410, 2012;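 active means B-score under library mean minus 4 SD, starting fluorescence ratio at most library mean plus 5 SD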;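 further: more negative B-score means stronger inhibition of thallium flux through KCNK3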
Target sequence (O14649 whole entry, looked up): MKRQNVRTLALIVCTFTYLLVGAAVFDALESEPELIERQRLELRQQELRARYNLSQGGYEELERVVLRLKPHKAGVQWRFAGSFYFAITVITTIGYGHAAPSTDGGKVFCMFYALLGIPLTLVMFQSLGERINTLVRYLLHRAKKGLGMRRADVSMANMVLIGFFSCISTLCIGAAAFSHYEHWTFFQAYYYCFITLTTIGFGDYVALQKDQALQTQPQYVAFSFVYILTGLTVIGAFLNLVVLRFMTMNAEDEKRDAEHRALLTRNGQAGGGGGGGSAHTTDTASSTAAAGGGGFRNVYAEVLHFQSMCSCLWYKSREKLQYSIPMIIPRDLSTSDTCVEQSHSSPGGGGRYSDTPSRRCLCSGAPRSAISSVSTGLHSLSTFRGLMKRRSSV
KCNK9 block – KCNK9 potassium channel inhibitors, primary screen, HEK293 cells, thallium flux | Potassium channel subfamily K member 9 (Homo sapiens), Q9NPC2 | FluxOR thallium flux fluorescence; hits give low values | B-score at 10 µM | 1.2% of 310,000 active | AID 488922, 2010;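 active means ratio B-score over 3 SD below the library mean, with starting fluorescence within 5 SD of its mean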;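 further: negative B-score means less thallium flux so channel inhibition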
Kir21 inh – inhibitors of mouse Kir2.1 inward-rectifier potassium channel. Inward rectifier potassium channel 2 (Mus musculus), P35561. HEK293-Kir2.1, FluxOR thallium flux fluorescence; hits give low values. B-score at 10 µM. 0.85% of 310,000 active. AID 1672, 2009;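 active means fluorescence ratio B-score at or below minus 3 SD of library scores, with starting-brightness B-score within 2 SD, cut at about -4.2 in these data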;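 further: channel flux triggered by added potassium and thallium sulfate stimulus; B-score of peak minus minimum fluorescence over baseline after thallium stimulus; more negative B-score means stronger Kir2.1 block with less thallium influx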
Hits are given with their value; - = inactive; . = no result shown. The list is not random: actives were taken first. Their share in the collection is about 3.8%.

SMILES | hERG protect | KCNQ1 act | KCNQ1 block | KCNK3 block | KCNK9 block | Kir21 inh
CC1Cc2ccccc2N1c1nc(C2CC2)nc2c1nnn2Cc1ccccc1 (stereo unspecified) | - | - | 6 | - | - | -
NNC(=O)c1sccc1OCc1ccc(Cl)cc1Cl | - | - | - | - | - | -
CC1(C)Cc2c(sc3[nH]c(=S)n(Cc4ccccc4)c(=O)c23)CO1 | 4.7 | 34 | - | - | - | -
Cn1cc(/C=C/c2cc[n+](C)cc2)c2cc(Cl)ccc21 | - | - | 12 | - | - | -
COc1ccc(OC)c(S(=O)(=O)n2ccc(C)n2)c1 | - | - | - | - | - | -
COc1ccccc1NCCC(=O)OCC(=O)NC1CCCCCC1 | - | - | - | - | - | -7.7
COc1ccccc1NC(=O)Cn1cc(C(=O)c2ccco2)c2ccccc21 | - | - | - | - | - | -
Cc1cccc(C)c1OCC(=O)NCC1CCCO1 (stereo unspecified) | - | - | - | - | - | -
Cc1c(C(=O)NCC2COc3ccccc3O2)oc2ccc(S(=O)(=O)N(C)C3CCCCC3)cc12 (stereo unspecified) | - | - | 6 | - | - | -
Cc1ccc(C(=O)OCC(=O)Nc2sc3c(c2C#N)CCCC3)cc1NC(=O)c1ccco1 | - | 19 | - | - | - | -
CN(C)c1ccc(NC(=O)COC(=O)Cn2nnc3ccccc32)cc1 | - | - | - | - | - | -
COc1ccc(C(C)NCCC(c2ccc(OC(C)C)cc2)c2ccccc2OC)cc1 (stereo unspecified) | - | - | 6 | - | - | -6.59
O=C(NC(=S)N1CCN(c2nc(-c3ccccc3)cs2)CC1)c1cncc(Br)c1 | 88.7 | 56 | - | - | - | -
Cc1cc(C(=O)CN2CCN(CC(=O)Nc3ccc(F)cc3)CC2)c(C)n1C1CC1 | . | . | . | - | . | .
O=C(CSc1c2c(nc3cc(Cl)ccc13)CCCC2)NCc1ccco1 | - | - | - | - | - | -6.5
Cc1cccc(/N=C/c2sc3ccccc3c2O)n1 | 6.7 | 8 | - | - | - | -
OC1CCN(c2c3c(nc4cc(-c5ccc(F)cc5)nn24)CCC3)CC1 | - | - | - | - | - | -
OCCCCNCc1ccc(OCc2ccc(Cl)cc2Cl)cc1 | - | - | - | - | - | -7.1
COc1ccc(CCNC(=O)CC2SC(=NCc3ccccc3OC)NC2=O)cc1 (stereo unspecified) | 4.9 | - | - | - | - | -
C=CCn1c(C)cc(C(=O)CSc2nnc3n(CCC)c(=O)c4ccccc4n23)c1C | . | . | . | - | . | .
CC(C)CCn1c(=O)c2ccccc2c2ccccc2c1=O | - | - | 6 | - | - | -
CN(C)C(CNC(=O)CCc1nc2ccccc2s1)c1ccccc1 (stereo unspecified) | - | - | - | - | - | -
Cc1ccc(N/C(N)=N/c2nc(C)cc(C)n2)cc1 | - | - | - | - | - | -
CCOC(=O)Cc1csc(NC(=S)NC(=O)c2ccc(F)cc2)n1 | - | 8 | - | - | - | -
COc1ccc(C(=O)OCC(=O)NC2CCCCCC2)c(OC)c1 | . | . | . | - | . | .
SMILES | hERG protect | KCNQ1 act | KCNQ1 block | KCNK3 block | KCNK9 block | Kir21 inh
COc1ccccc1/C=N/N1C(=O)c2cccc3cccc(c23)C1=O | 7.2 | - | - | - | - | -
CC1CCC/C=C/C(=O)c2c(O)cc(O)cc2CC(=O)O1 (stereo unspecified) | - | - | 7 | - | - | -
CCOC(=O)c1c(C)[nH]c(C(C)=O)c1C | - | - | - | - | - | -
O=C(CCC(=O)c1cccs1)OCc1nc2ccccc2s1 | - | - | - | - | - | -
CC(=O)Nc1ccc(NC(=O)C2CCCN(c3nnc(-n4cccc4)s3)C2)cc1 (stereo unspecified) | - | - | - | - | - | -4.61
COc1ccc2[nH]cc(CCNC(=O)c3ccco3)c2c1 | . | . | . | - | . | .
O=C(NCc1ccccn1)c1ccc(CNS(=O)(=O)c2ccc(F)cc2)cc1 | - | - | - | - | - | -
CCOC(=O)Cc1csc(NC(=S)NC(=O)c2ccccc2C)n1 | - | 16 | - | - | - | -
COc1ccc(-c2nc(-c3cccs3)c(-c3cccs3)[nH]2)cc1OC | - | - | 7 | - | - | -
CCC(CC)C(=O)N(CCc1ccc(OC)cc1)Cc1nc2ccccc2c(=O)[nH]1 | - | - | - | - | - | -
Cc1cc(-c2ccccc2)n[nH]1 | - | - | - | - | - | -
O=C(Cc1noc2ccccc12)NNC(=S)Nc1ccccc1 | 5.7 | - | - | - | - | -
CC(C)Oc1ccc(C2CC(=O)N(c3ccccc3)C2=O)cc1 (stereo unspecified) | - | - | - | - | - | -
O=c1c2ccccc2nc(-c2cccc(Cl)c2)n1O | 23 | 13 | - | - | - | -
Cc1ccccc1CS(=O)(=O)CCC(=O)NCCCN1CCOCC1 | - | - | - | - | - | -
COCCCNCCOc1ccc(C(C)(C)c2ccccc2)cc1 | - | - | - | - | - | -13
CC(NCCCOc1cccc2ccccc12)c1ccccc1 (stereo unspecified) | - | - | - | - | - | -10
CCCN(C(=O)Cc1ccc(S(=O)(=O)N2CCOCC2)s1)c1c(N)n(Cc2ccccc2)c(=O)[nH]c1=O | - | - | - | - | - | -
Cc1cc(C(=O)CSc2nnc(-c3ccccc3F)o2)c(C)n1Cc1cccs1 | - | - | - | - | - | -
Fc1cccc(/C=N/NC(=S)Nc2ccccc2Cl)c1 | 6.8 | - | - | - | - | -
CC(NC(=O)[C@H](Cc1c[nH]c2ccccc12)NC(=O)[C@@H]1Cc2ccccc2CN1)c1ccccc1 (stereo partly specified) | - | - | - | - | - | -
Cn1c(SCC(=O)Nc2cc(S(=O)(=O)N3CCOCC3)ccc2N2CCOCC2)nnc1-c1ccncc1 | - | - | - | - | - | -
CO[C@@]1(NC(=O)C2SC(=C(C(N)=O)C(=O)O)S2)C(=O)N2C(C(=O)O)=C(CSc3nnnn3C)CS[C@@H]21 (stereo partly specified) | . | . | . | - | . | .
Cc1ccc(C(=O)NC(=S)N(C)C2CCCCC2)cc1 | 15 | 17 | - | - | - | -
COc1ccc(-c2[nH]c3ccccc3c2SCCNC(=O)c2cc3ccccc3oc2=O)cc1 | - | - | 8 | - | - | -
Cc1ccc(C)c(OCCNc2ccc([N+](=O)[O-])cn2)c1 | - | - | - | - | - | -
O=C(COC(=O)CNC(=O)C1CCCCC1)Nc1cc(C(F)(F)F)ccc1Cl | . | . | . | - | . | .
CC(C)(c1ccccc1)c1ccc(OCCCN2CCNCC2)cc1 | - | - | - | - | - | -5.8
Cc1ccc(NC(=O)CSCC#N)cc1 | - | - | - | - | - | -
Cc1ccc(OCC(=O)NNC(=S)NC(=O)C2CCCCC2)c(C)c1 | - | 8 | - | - | - | -
